Measured values reported in publication PMC11661184 (bioRxiv, 2024).

Tested on: CaM (Calmodulin-agarose)
Assay: CaM-agarose pulldown of TRPA1 constructs
Assay type: binding
Conditions: for CaM binding of truncated hTRPA1 constructs: CaM-agarose pulldown, HEK293T lysate, immunoblot; for CaM binding at basal Ca2+ concentration: n=3 independent experiments
Method in brief: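 HEK293T cells were transfected with tagged TRPA1 constructs and lysed after 16-24 h in Tris pH 8.0 buffer containing 5 mM DDM and 500 µM EGTA. Free Ca²⁺ was set with CaCl₂, calculated from EGTA constants. 100 µg lysate was incubated with CaM-agarose for 1 h at 4 °C, washed, then eluted with 5 mM EGTA. Detection was by anti-FLAG or anti-MBP immunoblot, with tubulin input control. Enrichment is relative to the maximum within each replicate.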

Molecule | CaM binding of truncated hTRPA1 constructs | CaM binding at basal Ca2+ concentration
hTRPA1^Δ1079–1119 (protein) MKRSLRKMWRPGEKKEPQGVVYEDVPDDTEDFKESLKVVFEGSAYGLQNFNKQKKLKRCDDMDTFFLHYAAAEGQIELMEKITRDSSLEVLHEMDDYGNTPLHCAVEKNQIESVKFLLSRGANPNLRNFNMMAPLHIAVQGMNNEVMKVLLEHRTIDVNLEGENGNTAVIIACTTNNSEALQILLKKGAKPCKSNKWGCFPIHQAAFSGSKECMEIILRFGEEHGYSRQLHINFMNNGKATPLHLAVQNGDLEMIKMCLDNGAQIDPVEKGRCTAIHFAATQGATEIVKLMISSYSGSVDIVNTTDGCHETMLHRASLFDHHELADYLISVGADINKIDSEGRSPLILATASASWNIVNLLLSKGAQVDIKDNFGRNFLHLTVQQPYGLKNLRPEFMQMQQIKELVMDEDNDGCTPLHYACRQGGPGSVNNLLGFNVSIHSKSKDKKSPLHFAASYGRINTCQRLLQDISDTRLLNEGDLHGMTPLHLAAKNGHDKVVQLLLKKGALFLSDHNGWTALHHASMGGYTQTMKVILDTNLKCTDRLDEDGNTALHFAAREGHAKAVALLLSHNADIVLNKQQASFLHLALHNKRKEVVLTIIRSKRWDECLKIFSHNSPGNKCPITEMIEYLPECMKVLLDFCMLHSTEDKSCRDYYIEYNFKYLQCPLEFTKKTPTQDVIYEPLTALNAMVQNNRIELLNHPVCKEYLLMKWLAYGFRAHMMNLGSYCLGLIPMTILVVNIKPGMAFNSTGIINETSDHSEILDTTNSYLIKTCMILVFLSSIFGYCKEAGQIFQQKRNYFMDISNVLEWIIYTTGIIFVLPLFVEIPAHLQWQCGAIAVYFYWMNFLLYLQRFENCGIFIVMLEVILKTLLRSTVVFIFLLLAFGLSFYILLNLQDPFSSPLLSIIQTFSMMLGDINYRESFLEPYLRNELAHPVLSFAQLVSFTIFVPIVLMNLLIGLAVGDIAEVQKHASLKRIAMQVELHTSLEKKLPLWFLRKVDQKSTIVYPNKPRSGGMLFHIFCFLFCTGEIRQEIPNADKSLEMEILKQKYRLKDLTFLLEKQHELIKLIIQKMEIISET | ablated Ca^2+/CaM binding | 
L1107A (protein, UniProt O75762 1-1119, looked up, variant L1107A) Transient receptor potential …: MKRSLRKMWRPGEKKEPQGVVYEDVPDDTEDFKESLKVVFEGSAYGLQNFNKQKKLKRCDDMDTFFLHYAAAEGQIELMEKITRDSSLEVLHEMDDYGNTPLHCAVEKNQIESVKFLLSRGANPNLRNFNMMAPLHIAVQGMNNEVMKVLLEHRTIDVNLEGENGNTAVIIACTTNNSEALQILLKKGAKPCKSNKWGCFPIHQAAFSGSKECMEIILRFGEEHGYSRQLHINFMNNGKATPLHLAVQNGDLEMIKMCLDNGAQIDPVEKGRCTAIHFAATQGATEIVKLMISSYSGSVDIVNTTDGCHETMLHRASLFDHHELADYLISVGADINKIDSEGRSPLILATASASWNIVNLLLSKGAQVDIKDNFGRNFLHLTVQQPYGLKNLRPEFMQMQQIKELVMDEDNDGCTPLHYACRQGGPGSVNNLLGFNVSIHSKSKDKKSPLHFAASYGRINTCQRLLQDISDTRLLNEGDLHGMTPLHLAAKNGHDKVVQLLLKKGALFLSDHNGWTALHHASMGGYTQTMKVILDTNLKCTDRLDEDGNTALHFAAREGHAKAVALLLSHNADIVLNKQQASFLHLALHNKRKEVVLTIIRSKRWDECLKIFSHNSPGNKCPITEMIEYLPECMKVLLDFCMLHSTEDKSCRDYYIEYNFKYLQCPLEFTKKTPTQDVIYEPLTALNAMVQNNRIELLNHPVCKEYLLMKWLAYGFRAHMMNLGSYCLGLIPMTILVVNIKPGMAFNSTGIINETSDHSEILDTTNSYLIKTCMILVFLSSIFGYCKEAGQIFQQKRNYFMDISNVLEWIIYTTGIIFVLPLFVEIPAHLQWQCGAIAVYFYWMNFLLYLQRFENCGIFIVMLEVILKTLLRSTVVFIFLLLAFGLSFYILLNLQDPFSSPLLSIIQTFSMMLGDINYRESFLEPYLRNELAHPVLSFAQLVSFTIFVPIVLMNLLIGLAVGDIAEVQKHASLKRIAMQVELHTSLEKKLPLWFLRKVDQKSTIVYPNKPRSGGMLFHIFCFLFCTGEIRQEIPNADKSLEMEILKQKYRLKDLTFLLEKQHELIKLIIQKMEIISETEDDDSHCSFQDRFKKEQMEQRNSRWNTVARAVKAKTHHLEP |  | partial reduction in binding
Quad: hTRPA1 W1103A/V1106A/L1107A/V1110A (protein) MKRSLRKMWRPGEKKEPQGVVYEDVPDDTEDFKESLKVVFEGSAYGLQNFNKQKKLKRCDDMDTFFLHYAAAEGQIELMEKITRDSSLEVLHEMDDYGNTPLHCAVEKNQIESVKFLLSRGANPNLRNFNMMAPLHIAVQGMNNEVMKVLLEHRTIDVNLEGENGNTAVIIACTTNNSEALQILLKKGAKPCKSNKWGCFPIHQAAFSGSKECMEIILRFGEEHGYSRQLHINFMNNGKATPLHLAVQNGDLEMIKMCLDNGAQIDPVEKGRCTAIHFAATQGATEIVKLMISSYSGSVDIVNTTDGCHETMLHRASLFDHHELADYLISVGADINKIDSEGRSPLILATASASWNIVNLLLSKGAQVDIKDNFGRNFLHLTVQQPYGLKNLRPEFMQMQQIKELVMDEDNDGCTPLHYACRQGGPGSVNNLLGFNVSIHSKSKDKKSPLHFAASYGRINTCQRLLQDISDTRLLNEGDLHGMTPLHLAAKNGHDKVVQLLLKKGALFLSDHNGWTALHHASMGGYTQTMKVILDTNLKCTDRLDEDGNTALHFAAREGHAKAVALLLSHNADIVLNKQQASFLHLALHNKRKEVVLTIIRSKRWDECLKIFSHNSPGNKCPITEMIEYLPECMKVLLDFCMLHSTEDKSCRDYYIEYNFKYLQCPLEFTKKTPTQDVIYEPLTALNAMVQNNRIELLNHPVCKEYLLMKWLAYGFRAHMMNLGSYCLGLIPMTILVVNIKPGMAFNSTGIINETSDHSEILDTTNSYLIKTCMILVFLSSIFGYCKEAGQIFQQKRNYFMDISNVLEWIIYTTGIIFVLPLFVEIPAHLQWQCGAIAVYFYWMNFLLYLQRFENCGIFIVMLEVILKTLLRSTVVFIFLLLAFGLSFYILLNLQDPFSSPLLSIIQTFSMMLGDINYRESFLEPYLRNELAHPVLSFAQLVSFTIFVPIVLMNLLIGLAVGDIAEVQKHASLKRIAMQVELHTSLEKKLPLWFLRKVDQKSTIVYPNKPRSGGMLFHIFCFLFCTGEIRQEIPNADKSLEMEILKQKYRLKDLTFLLEKQHELIKLIIQKMEIISETEDDDSHCSFQDRFKKEQMEQRNSRANTAARAAKAKTHHLEP |  | similarly ablated CaM binding
hTRPA1^Δ1–61 (protein) MDTFFLHYAAAEGQIELMEKITRDSSLEVLHEMDDYGNTPLHCAVEKNQIESVKFLLSRGANPNLRNFNMMAPLHIAVQGMNNEVMKVLLEHRTIDVNLEGENGNTAVIIACTTNNSEALQILLKKGAKPCKSNKWGCFPIHQAAFSGSKECMEIILRFGEEHGYSRQLHINFMNNGKATPLHLAVQNGDLEMIKMCLDNGAQIDPVEKGRCTAIHFAATQGATEIVKLMISSYSGSVDIVNTTDGCHETMLHRASLFDHHELADYLISVGADINKIDSEGRSPLILATASASWNIVNLLLSKGAQVDIKDNFGRNFLHLTVQQPYGLKNLRPEFMQMQQIKELVMDEDNDGCTPLHYACRQGGPGSVNNLLGFNVSIHSKSKDKKSPLHFAASYGRINTCQRLLQDISDTRLLNEGDLHGMTPLHLAAKNGHDKVVQLLLKKGALFLSDHNGWTALHHASMGGYTQTMKVILDTNLKCTDRLDEDGNTALHFAAREGHAKAVALLLSHNADIVLNKQQASFLHLALHNKRKEVVLTIIRSKRWDECLKIFSHNSPGNKCPITEMIEYLPECMKVLLDFCMLHSTEDKSCRDYYIEYNFKYLQCPLEFTKKTPTQDVIYEPLTALNAMVQNNRIELLNHPVCKEYLLMKWLAYGFRAHMMNLGSYCLGLIPMTILVVNIKPGMAFNSTGIINETSDHSEILDTTNSYLIKTCMILVFLSSIFGYCKEAGQIFQQKRNYFMDISNVLEWIIYTTGIIFVLPLFVEIPAHLQWQCGAIAVYFYWMNFLLYLQRFENCGIFIVMLEVILKTLLRSTVVFIFLLLAFGLSFYILLNLQDPFSSPLLSIIQTFSMMLGDINYRESFLEPYLRNELAHPVLSFAQLVSFTIFVPIVLMNLLIGLAVGDIAEVQKHASLKRIAMQVELHTSLEKKLPLWFLRKVDQKSTIVYPNKPRSGGMLFHIFCFLFCTGEIRQEIPNADKSLEMEILKQKYRLKDLTFLLEKQHELIKLIIQKMEIISETEDDDSHCSFQDRFKKEQMEQRNSRWNTVLRAVKAKTHHLEP | did not affect Ca^2+/CaM binding | 
